Only some compounds are listed: those with a hit (about 2.8% of all), similar ones and a draw of the others.
NPY Y2 blocker – antagonists of human neuropeptide Y receptor Y2 | P49146 | NPY-Y2 expressing cells, antagonist mode | inhibition, % at 2.7 µM | 140,000 tested, 0.99% active | AID 793; in the data active means inhibition above about 17%;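 further: 0% = vehicle with agonist challenge and 100% = reference antagonist with challenge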
Target sequence (P49146 whole entry, looked up): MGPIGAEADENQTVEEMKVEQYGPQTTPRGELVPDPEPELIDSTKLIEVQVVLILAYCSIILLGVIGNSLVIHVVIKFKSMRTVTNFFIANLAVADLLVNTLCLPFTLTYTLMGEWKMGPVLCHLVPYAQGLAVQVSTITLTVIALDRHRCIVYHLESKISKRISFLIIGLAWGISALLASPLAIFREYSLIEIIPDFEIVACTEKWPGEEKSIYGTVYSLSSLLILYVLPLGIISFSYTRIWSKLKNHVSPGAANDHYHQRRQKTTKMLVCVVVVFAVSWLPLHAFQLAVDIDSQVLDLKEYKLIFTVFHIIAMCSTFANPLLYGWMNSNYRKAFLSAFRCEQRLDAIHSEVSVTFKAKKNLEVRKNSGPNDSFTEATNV
MDM2 E3 inh – Mdm2 E3 ligase (human) inhibition; Q00987; cell-based MDM2 ubiquitination luciferase reporter, 2 h; 0 = plate control, 100 = twice control, blank-subtracted; signal enhancement, % at 5 µM; 210,000 tested, 0.11% active;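 active means signal enhancement of 30% or more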;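 further: luminescence tracks abundance of the self-degrading MDM2-luciferase fusion protein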
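Test system: stable mammalian line carrying autodegrading MDM2–luciferase fusion reporter; quantity: 2000 cells in each well; times: 4 h cell settling then 2 h compound exposure, 37 °C; detection: luminescence with SteadyLite reagent, 15 min at room temperature; evaluation: percent signal gain over controls, blank-subtracted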
NPY1 pot ag – potentiators or agonists of human neuropeptide Y receptor Y1; P25929; NPY-Y1 expressing cells, potentiator/agonist activation; activation, % at 3.6 µM; 220,000 tested, 0.37% active; AID 1304; in the data active means activation above about 33%, passing the limit was not always enough;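 further: cells stimulated with NPY at EC10 then isoproterenol at EC100; 0% = low agonist plus stimulus and 100% = saturating agonist plus stimulus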
Target sequence (P25929 whole entry, looked up): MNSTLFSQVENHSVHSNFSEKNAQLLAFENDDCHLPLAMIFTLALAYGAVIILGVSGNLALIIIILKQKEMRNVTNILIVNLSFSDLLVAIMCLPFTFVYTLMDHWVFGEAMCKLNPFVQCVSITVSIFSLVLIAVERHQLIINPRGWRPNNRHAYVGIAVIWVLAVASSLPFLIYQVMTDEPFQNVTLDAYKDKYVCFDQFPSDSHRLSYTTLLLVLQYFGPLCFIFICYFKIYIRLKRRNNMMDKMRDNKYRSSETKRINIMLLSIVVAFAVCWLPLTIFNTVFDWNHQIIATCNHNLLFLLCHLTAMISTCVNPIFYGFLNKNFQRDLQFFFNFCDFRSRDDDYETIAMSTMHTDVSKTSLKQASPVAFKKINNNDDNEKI
Measles CPE – protection of cells from measles virus; Measles virus-infected cells, CPE protection, absorbance; protection (pct of control), % at 4 µM; 140,000 tested, 1.5% active; AID 841; in the data active means protection mostly above about 24%, no sharp cut-off; inactive means mostly below about 26%
NPY Y1 blocker – antagonists of human neuropeptide Y receptor Y1; P25929; HEK293-CNG Y1 cells, membrane potential fluorescence; NPY at EC95, then isoproterenol; inhibition, % at 3.6 µM; 200,000 tested, 1% active;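 active means inhibition above the campaign mean inhibition of all tested compounds plus 3 SD, cut at about 20% in these data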;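 further: 0% = DMSO wells given NPY plus isoproterenol and 100% = isoproterenol alone without NPY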
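Test system: HEK293 cells co-expressing NPY Y1 receptor and cyclic-nucleotide gated channel; Also added: NPY (25 nM), isoproterenol (1 µM), Ro 20-1724 (25 µM); Compound dosing: one concentration, 3.6 µM, in 0.4% DMSO; Timing: dye 3 h, compound 60 min room temperature, stimulation 45 min; Technique: Membrane-potential fluorescent dye readout.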
NPY-Y2 PAM-ag – human NPY-Y2 potentiation or agonism, primary screen; P49146; cells expressing NPY-Y2, potentiator/agonist read-out; activation, % at 3.6 µM; 220,000 tested, 0.45% active; in the data active means activation above about 27%;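 further: cells stimulated with NPY near EC25 plus isoproterenol at EC100; 0% = vehicle plus submaximal agonist and 100% = vehicle plus saturating agonist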
NPY1 antag ctr – counter-screen for NPY-Y2 antagonists: human NPY-Y1 antagonism; shares compounds with NPY Y2 blocker; cell-based NPY-Y1 antagonism counterscreen; inhibition, % at 3.6 µM; 710 tested, 19% active; AID 1256; in the data active means inhibition above about 20%;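 further: cells challenged with NPY then isoproterenol with cAMP sensed through a CNG channel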
NPY-Y2 ant conf – human NPY-Y2 antagonism, confirmation; 710 tested, 32% active; HEK293 NPY-Y2 CNG channel, membrane potential fluorescence; inhibition, % at 2.8 µM; shares compounds with NPY Y2 blocker;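 active means mean inhibition of triplicate wells above the hit cutoff set in the primary screen, cut at about 17% in these data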;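 further: 0% = DMSO with NPY challenge and 100% = BIIE0246 high control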
Numbers without * were called inactive; . = no result shown.

SMILES | NPY Y2 blocker | MDM2 E3 inh | NPY1 pot ag | Measles CPE | NPY Y1 blocker | NPY-Y2 PAM-ag | NPY1 antag ctr | NPY-Y2 ant conf
N/C(=N\OC(=O)CCCCCN1C(=O)c2ccccc2C1=O)c1ccccc1 | 6.7 | -8.7 | -33.5 | 4.9 | 13.1 | -36.2 | . | .
CCOC(=O)c1ccc(N2C(=O)c3n[nH]c(-c4ccco4)c3C2c2ccc([N+](=O)[O-])cc2)cc1 (stereo unspecified) | 25.7* | -5.2 | -62.6 | 17.0 | 19.3 | -68.2 | 21.9* | 16.9
COP1(=O)C=C[C@H](N(Cc2ccccc2)S(=O)(=O)c2ccccc2[N+](=O)[O-])[C@@H](C)O1 (stereo partly specified) | . | 9.9 | . | . | . | . | . | .
Cc1ccc(CSc2nnc(-c3cccc(S(=O)(=O)N4CCOCC4)c3)n2CC(C)C)cc1 | 17.9* | -3.6 | -23.5 | 8.1 | 7.2 | 3.5 | 10.0 | 6.5
Cc1cccc(Nc2c3c(nc4ccccc24)CCC3)c1 | . | -9.5 | -29.4 | . | . | -27.9 | . | .
Cc1cc(C(C)(C)C)oc1C(=O)N(CC(=O)NC1CCCC1)c1c(C)cccc1C | 9.6 | 2.2 | 12.2 | 6.9 | 9.9 | -7.8 | . | .
CCOC(=O)c1nc2cc3n(c(C)c-2c1C)C(C)C(CC)=C3C (stereo unspecified) | 3.4 | . | -23.3 | . | -2.6 | -5.1 | . | .
CCn1c2ccccc2n2c(=O)c(=O)n(CC(=O)Nc3ccc(C(C)C)cc3)nc12 | 1.4 | 4.9 | -34.0 | 33.8 | 1.3 | 0.8 | . | .
COC(C/C=C\[C@@H](O)COCc1ccccc1)OC | . | -4.5 | . | . | . | . | . | .
COc1cc(C)nc(NS(=O)(=O)c2ccc(C)cc2)n1 | 0.0 | -4.2 | -4.7 | 0.2 | -1.9 | 10.6 | . | .
CCC(C)N(C(=O)Cn1nnc2ccccc21)C(C(=O)Nc1ccc(F)cc1)c1cccc(OC)c1 (stereo unspecified) | 18.4* | -14.4 | -36.6 | 11.5 | 16.1 | -63.5 | 10.6 | 11.3
COC(=O)c1ccccc1NC(=O)c1cnn2c(C(F)F)cc(C3CC3)nc12 | 18.7* | -35.9 | -33.5 | 6.2 | 16.2 | 0.8 | 43.7* | 32.5*
CS(=O)(=O)N(CC(=O)NCc1ccccc1)C1CCCCC1 | -0.7 | -5.1 | 7.4 | 0.0 | -2.8 | -5.5 | . | .
CN(C)CCOC(C1CCCCC1)C1CCCCC1 | 26.8* | -19.0 | -34.5 | 3.0 | 18.0 | -14.4 | 12.2 | 15.9
Cc1cc(=O)[nH]c(-c2ccc(C(F)(F)F)cc2)n1 | . | -6.9 | 0.3 | . | . | 11.4 | . | .
CC(=O)Nc1ccc(S(=O)(=O)NCC2CCC(C(=O)NC(C)c3ccc4c(c3)OCCO4)CC2)cc1 (stereo unspecified) | . | -7.0 | -3.0 | . | -4.1 | -17.1 | . | .
O=C(NC1CCCCC1)C(c1ccc2ncccc2c1)N(Cc1ccc(F)cc1)C(=O)c1cccs1 (stereo unspecified) | 30.7* | -11.1 | -33.1 | 1.9 | 18.8 | -12.5 | 11.8 | 9.4
Nc1nonc1C(=O)NCCNCc1ccccc1OCc1ccc(F)cc1 | 17.4* | -1.4 | -20.6 | 4.4 | 10.3 | -35.9 | 12.3 | 11.8
Cc1nc(-c2ccccc2)sc1C(=O)CSc1ccc(F)cc1 | 20.0* | -3.8 | -28.1 | 9.9 | 19.3 | -31.6 | 21.1* | 25.0*
Cn1cccc1C(=O)C(=O)Nc1cc(Cl)cc(Cl)c1 | -2.4 | -10.5 | 4.4 | 14.7 | 3.6 | -8.2 | . | .
O=C(COC(=O)/C=C/c1ccc(Cl)cc1)Nc1ccc2c(c1)OCCO2 | 17.2* | -7.5 | 3.3 | 4.6 | 6.1 | 7.3 | 14.4 | 12.4
O=c1c(Cc2ccccc2)c(O)ccn1C1CCCCCCC1 | . | -9.5 | -0.1 | . | -1.0 | -4.9 | . | .
O=C(NC1CCCCC1)C(c1ccc(O)cc1)N(CC1CCCO1)C(=O)C1COc2ccccc2O1 (stereo unspecified) | 8.5 | -9.8 | -20.8 | 9.9 | 14.5 | -8.4 | . | .
O=C(Cc1c(Sc2ccccc2)c2ccccc2n1Cc1ccccc1)NCCO | -0.7 | -11.4 | 39.1 | 1.7 | -4.4 | 10.3 | . | .
CC(C)(C)n1nnnc1C(c1cccs1)N(Cc1ccc(Cl)cc1)CC1CCCO1 (stereo unspecified) | 28.3* | 10.4 | -20.6 | 6.3 | 11.3 | 2.4 | 19.4 | 10.8
SMILES | NPY Y2 blocker | MDM2 E3 inh | NPY1 pot ag | Measles CPE | NPY Y1 blocker | NPY-Y2 PAM-ag | NPY1 antag ctr | NPY-Y2 ant conf
Cc1ccccc1/C=N/Nc1nc2ccccc2[nH]1 | . | 10.7 | -34.1 | . | 12.1 | -22.8 | . | .
Cc1ccccc1N1C(=O)c2ccccc2N2C(=O)c3ccccc3C12 (stereo unspecified) | 22.7* | -10.2 | -9.1 | 18.6 | 12.0 | -17.0 | 4.8 | 6.9
Cc1ccc(C(=O)c2cc([N+](=O)[O-])ccc2N2CC(C)OC(C)C2)cc1 (stereo unspecified) | 4.0 | -9.0 | -9.7 | 3.9 | 0.5 | 6.0 | . | .
COc1ccc(-c2csc(N(CCCN3CCOCC3)C(=O)c3ccco3)n2)cc1 | 18.3* | -32.0 | -39.9 | 5.0 | 16.5 | -7.5 | 11.9 | 13.2
Cc1ccc2nc3c(c(Nc4ccc5c(c4)OCCO5)c2c1)CCC3 | 22.0* | 5.7 | -13.3 | 8.4 | 13.4 | 18.6 | 12.9 | 12.8
Fc1ccc(Cn2nnnc2CN2CCN(C3CCCCC3)CC2)cc1 | 19.9* | -19.7 | -20.7 | 11.2 | 18.3 | -14.6 | 11.6 | 11.4
CS(=O)(=O)N(CC(=O)NCCSCc1cccc(Cl)c1)c1ccc2c(c1)OCO2 | 2.0 | -12.1 | 1.3 | 8.0 | 0.5 | 6.0 | . | .
Cc1ccc(S(=O)(=O)NC(=O)CSc2nc3ccccc3s2)cc1 | 20.3* | 5.2 | -21.1 | 4.1 | 13.2 | -24.6 | 12.3 | 14.2
Clc1ccc(OCc2cc(-c3ccccc3)no2)cc1Cl | 22.9* | -9.0 | -29.8 | 15.3 | 8.1 | -33.1 | 39.3* | 38.5*
CC(C)CN(CC(C)C)C(=O)C12CCC(C)(C(=O)O1)C2(C)C (stereo unspecified) | 1.4 | 0.9 | -0.8 | 0.6 | 9.6 | -2.5 | . | .
Cc1ccc(-c2csc(N(CCCN3CCOCC3)C(=O)c3ccco3)n2)cc1 | 17.7* | -6.1 | -35.3 | 2.6 | 14.4 | -12.9 | 14.0 | 11.1
CCN(CC)CCn1c(NCc2ccco2)nc2ccccc21 | 2.1 | -5.8 | -21.3 | 9.2 | 3.4 | -6.0 | . | .
O=C(N/N=C/c1ccco1)c1ccccc1OCc1ccc(Br)cc1 | 33.0* | -4.2 | -59.4 | 44.2 | 16.3 | -47.2 | 19.9 | 19.7*
COC(=O)c1ccc(C(C(=O)NC2CCCCC2)N(Cc2ccc(F)cc2)C(=O)Cc2cccs2)cc1 (stereo unspecified) | 19.3* | -3.1 | -8.0 | 11.4 | -4.4 | -12.2 | 6.6 | 9.3
O=C(/C=C/c1ccc2c(c1)OCO2)NCCSCc1cccc(Cl)c1 | 17.7* | -1.5 | -36.5 | 3.3 | 11.6 | -34.9 | 6.6 | 4.9
O=C(/C=C/c1ccc2c(c1)OCO2)NCCSCc1ccc(Cl)cc1Cl | 18.9* | -23.5 | -6.9 | 3.4 | 14.3 | -18.8 | 15.3 | 15.5
O=C(CNCCc1ccccc1)N1CCc2ccccc2C1 | . | -12.2 | -12.2 | . | 8.8 | -5.9 | . | .
Cc1cc(C)n(-c2nc(Nc3ccccc3C(F)(F)F)nc(-n3nc(C)cc3C)n2)n1 | 19.1* | -4.1 | -19.3 | 7.7 | 4.2 | -2.4 | 9.5 | 6.8
